# Compound activity as filed in PubChem.
# The entries come from a sample that favours hits as a whole.
# AP complement: orthogonal test for alternative complement pathway inhibitors. Human serum alternative complement pathway, LPS-coated ELISA, C3 deposition; tested in compound mixtures. inhibition, % at 5 µM. AID 1235. 62,000 tested, 0.08% active;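 active means inhibition above 30% in each of the two pooled mixtures holding the compound, so the lower value exceeds 30%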;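 further: 0% = serum in Mg-EGTA without compound and 100% = EDTA serum blank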
#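 Test system: human serum alternative complement pathway, C3 deposition on LPS-coated wells; also added: Plate-bound LPS; doses: 5 µM per compound in ten-compound mixtures; schedule: 1 h at 37 °C; detection: Anti-C3 ELISA, OD 450 nm; evaluation: percent inhibition of C3 deposition onto LPS; repeats: two pool placements per compound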
# DAT uptake mod: modulates human dopamine transporter uptake under cocaine | Q01959 | LLC-PK1 hDAT cells, [14C]-dopamine uptake with cocaine IC80; actives deviate in either direction | B-score at 10 µM | 110,000 tested, 1.3% active | AID 449768;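 active means Z score or B-score, a plate-position-corrected score, falls beyond the plate's 99.7% confidence bounds, in either direction; inactive means both scores lie inside the 99.7% bounds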;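 further: scored against the spread of the other compound wells on the same plate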
# D1 mod: D1 dopamine receptor (human) allosteric modulation | HEK293 D1, CRE-luciferase, dopamine EC30 potentiation; actives deviate in either direction | AID 641 | P21728 | 58,000 tested, 5.9% active | B-score at 10 µM;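 active means luminescence count or its row- and column-corrected plate score outside the 99.7% band of the plate's sample wells, on either side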
# Target sequence (P21728 whole entry, looked up): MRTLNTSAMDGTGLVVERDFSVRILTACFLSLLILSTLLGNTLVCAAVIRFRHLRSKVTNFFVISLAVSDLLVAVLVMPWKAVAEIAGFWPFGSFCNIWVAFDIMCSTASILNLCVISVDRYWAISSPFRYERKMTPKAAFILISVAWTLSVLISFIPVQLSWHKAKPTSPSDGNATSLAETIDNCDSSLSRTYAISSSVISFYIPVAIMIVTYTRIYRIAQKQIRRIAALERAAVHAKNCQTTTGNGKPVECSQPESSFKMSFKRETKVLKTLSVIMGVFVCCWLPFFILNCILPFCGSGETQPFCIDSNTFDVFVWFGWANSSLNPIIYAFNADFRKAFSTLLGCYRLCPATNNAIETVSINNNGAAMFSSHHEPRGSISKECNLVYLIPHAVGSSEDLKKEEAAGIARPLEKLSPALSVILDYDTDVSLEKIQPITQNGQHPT
# WNV NS2B-NS3 inh: blocks West Nile virus NS2B-NS3 protease activity; P06935; WNV NS2B-NS3 protease, fluorogenic substrate Ex360/Em465; stronger effect = lower value; z-score (concentration not given with the values); 65,000 tested, 0.18% active; in the data active means z-score below about -3
# * = called active by the depositor; . = no result given; ! = not active in a repeat.
SMILES,AP complement,DAT uptake mod,D1 mod,WNV NS2B-NS3 inh
Cc1cc(F)ccc1NCc1cc2c(cc1[N+](=O)[O-])OCO2,.,-8*,.,.
COC(=O)Nc1ccc2ncn(C)c(=O)c2c1,.,0.43,.,.
CC(=O)C[C@H]1c2cc(F)ccc2S(=O)(=O)N1c1ccc(N(C)C)cc1,.,0.97,.,.
CC1(C)CC(=O)C2=C(C1)OC(N)=C(C#N)C21CCC2(CC1)OCCO2,9,23*,-0.6,-0.06
CCc1c(O)cc2n(c1=O)-c1ccc(Cl)cc1C2(C)C,.,-0.23,.,.
CC(C)n1c(SCC(N)=O)nc2c1c(=O)[nH]c(=O)n2C,-21,0.17,-0.081,1.9
Cc1cc(NC(=O)c2ccccc2)sc1C,10,0.079,-2.9*,-0.66
COCCNC(=O)C1CCCN(c2ncccn2)C1 (stereo unspecified),14,-0.59,-0.082,-0.91
Cc1nc2ccccc2c2oc(C(=O)NCc3ccccn3)cc12,4,-0.031,-3.7*,-1.4
CCOC(=O)C1=C(C)N(CCCC(=O)O)C(=O)NC1c1cccc(OC)c1 (stereo unspecified),.,0.4,.,.
Cc1ccc(C(=O)CN(C(=O)c2ccc(Cl)c(Cl)c2)N2C(=O)C3C4C=CC(C4)C3C2=O)cc1 (stereo unspecified),.,1.1,.,.
CC1CCCN(c2ncnc3c2cnn3-c2ccccc2)C1 (stereo unspecified),9,1.3,-7.6*,-0.9
COc1ccc(NC(=O)CC2SC(=NCc3ccccc3OC)NC2=O)cc1 (stereo unspecified),10,-0.37,-4*,-0.36
Cc1ccc(Cl)cc1N1CCN(C(=O)c2cc3c(=O)n(C)c4ccccc4c3n2C)CC1,13,0.93,-4*,0.36
Cc1cc(C)cc(NC(=O)CSc2nnc(Cc3cccn3C)n2-c2ccc(F)cc2)c1,12,2.6*,0.15,-0.01
Cn1c(=O)c2c(nc(Br)n2CCc2ccccc2)n(C)c1=O,8,-0.31,-3.8*,1.2
c1ccc(-n2nnnc2NC2CCCCC2)cc1,.,0.071,.,.
Cc1sc2ncnc(SCc3ccco3)c2c1C,1,-1,0.53,0.38
CNC(=O)c1nnc(Cc2ccc(F)cc2)o1,16,0.76,0.39,-3.1*
COc1ccc(-c2nn3c(-c4ccncc4)nnc3s2)cc1OC,12,.,1,-0.32
COC(=O)/C(=C\C(=O)c1ccccc1)Nc1cccc(C(F)(F)F)c1,.,0.45,.,.
O=C(C1=C[C@H](c2ccccc2)C[C@H](OCc2ccc(CO)cc2)O1)N1CCN(Cc2ccccc2)CC1,.,2.8*,.,.
Fc1ccc([C@@H]2CCNC[C@H]2COc2ccc3c(c2)OCO3)cc1,.,-3.7*!,.,.
Cc1nc(SC2CC(=O)N(c3ccc([N+](=O)[O-])cc3)C2=O)nc2c1CCCC2 (stereo unspecified),.,1.7,.,.
COc1ccc(C(O)c2nc3ccccc3s2)cc1 (stereo unspecified),0,-1.9*,1.9,1.6
SMILES,AP complement,DAT uptake mod,D1 mod,WNV NS2B-NS3 inh
CC(=O)C1=C(O)C(=O)N(Cc2ccco2)C1c1ccc(F)cc1 (stereo unspecified),4,0.012,-2.8*,-0.27
Cc1[nH]c2ccc(C(=O)OCCN(C)C)cc2c1C,.,-0.45,-4*,2.1
Cc1cc(C)c2cc(CN(CCO)C(=O)Nc3ccc(F)cc3)c(=O)[nH]c2c1,0,-0.45,.,-0.63
COC(=O)c1[nH]c2cc(OC)ccc2c1NC(=O)c1ccc2c(c1)OCO2,3,-0.94,.,-5.6*
CN1CCN(S(=O)(=O)c2ccc(Cc3ccc(S(=O)(=O)N4CCN(C)CC4)cc3)cc2)CC1,0,-1.1,-3.5,-0.25
Clc1ccc2[nH]cc(-c3nnnn3-c3ccc4ccccc4c3)c2c1,.,0.98,.,.
CCOCCn1c(SCc2ccc(F)cc2)nc2c1c(=O)[nH]c(=O)n2C,22,-0.23,-0.047,-0.3
N#Cc1c(N)nc(SCC(=O)OCc2ccccc2)c(C#N)c1-c1ccco1,-25,-0.61,0.89,1.2
Cc1csc(SCC(=O)c2cc(C)n(Cc3cccs3)c2C)n1,5,-0.026,-5.2*,0.81
CCn1c(SCC(=O)Nc2ccc3c(c2)oc2ccccc23)nnc1-c1ccc(N)cc1,.,1.5,.,.
Cc1nn(C)c(C)c1S(=O)(=O)N1CCC(C(=O)NC2CCCCCC2)CC1,17,-2.6*,0.19,-0.73
Cc1sc(NC(=O)c2ccccc2)c(C(=O)NCCN(C)C)c1C,.,-1.3,.,.
COc1ccc(C)cc1NC(=O)c1cnc2scc(C)n2c1=O,19,-0.87,-0.6,-0.59
CC(C)Cc1nc2oc3c(N4CCN(CCO)CC4)ncnc3c2c2c1CCCC2,3,2.4*,2,-0.32
COc1ccc(CCc2nc(C)ccc2O)cc1,.,-0.2,.,.
O=C(CCN1CCc2ccccc2C1)c1ccc2c(c1)OCCO2,14,-0.99,-1.1,-1.9
Cn1nc(C(=O)N2CCc3ccccc3C2)c2ccccc2c1=O,.,0.78*,.,.
CC(=O)c1ccc(NS(=O)(=O)Cc2ccc(Cl)cc2)cc1,.,3.2*,.,.
CCOC(=O)c1cc(-c2nnc(-c3ccc(Oc4ccccc4)cc3)o2)c(C)nc1C,16,0.12,0.74,-0.27
O=C(CCCNC(=O)/C(=C\c1ccc(F)cc1)NC(=O)c1ccccc1)OCc1ccccc1,.,-1.7,.,.
COc1ccc(C(=O)N2CCCCC2)cc1S(=O)(=O)Nc1ccccc1,3,-0.96,.,-0.62
Nn1c(Nc2ccccc2)nc2sc3c(c2c1=O)CCC3,23,3.7*,-0.83,0.0023
O=C(C1=C[C@H](c2csc3ccccc23)C[C@H](OCCCCO)O1)N1CCN(Cc2ccc3c(c2)OCO3)CC1,.,2.6*,.,.
COc1ccc(Cn2nnnc2C(c2ccc(N(C)C)cc2)N2CCC(C)CC2)cc1 (stereo unspecified),-6,2*,0.73,0.87
CCN(CC)C(=O)C1CCCN(c2ncnc3c2cnn3-c2cccc(C)c2)C1 (stereo unspecified),7,3.3*,-1.7,1.1
SMILES,AP complement,DAT uptake mod,D1 mod,WNV NS2B-NS3 inh
CCOc1cccc(C(=O)Nc2nnc(-c3ccco3)s2)c1,14,-0.35,-3.7*,1.4
O=C(C1CCCN1S(=O)(=O)c1cccc2cccnc12)N1CCn2c1nc1ccccc12 (stereo unspecified),18,1.8,-0.062,-0.81
CCCOc1ccccc1N/C(=N/c1nc(C)cc(C)n1)NC(=O)Nc1ccc(Cl)cc1,.,0.9,.,.
COc1cc2nc(N(C)C)nc(N)c2cc1OC,-1,-0.6,-4.6*,1.7
COC(=O)c1sccc1NC(=O)c1ccc(OC)c(OC)c1,.,-0.8,.,.
O=c1cc(-c2cccc3ccccc23)[nH][nH]1,3,2.4*,.,-0.64
OC(CNCCCN1CCCCC1)COc1ccccc1 (stereo unspecified),6,-0.52,.,-6*
Cc1ccc(NCc2nnc(SCCN3CCCCC3)n2CC2CCCO2)cc1Cl (stereo unspecified),5,2.4*,2.3,-1.2
COC(=O)c1ccccc1NC(=O)c1cc2ncc(Br)cn2n1,5,-2.3*,0.34,0.36
CCCNC(=O)c1c(CSc2ccc(Cl)cc2)noc1C(=O)NCc1ccccc1,.,0.19,.,.
